Five compounds from ChEMBL document CHEMBL4118181, “Investigations on small molecule inhibitors targeting the histone H3K4 tri-methyllysine binding PHD-finger of JmjC histone demethylases” (Bioorg Med Chem, 2018) can be followed below.

As a reminder, the inhibition is the relative decrease from the control value, in per cent.

Activity calls are given as the source filed them. The rule behind the calls is not given here.

The target of test [1] is T1, Lysine-specific demethylase 7A (Homo sapiens) (UniProt Q6ZMT4).
T1 sequence (whole entry): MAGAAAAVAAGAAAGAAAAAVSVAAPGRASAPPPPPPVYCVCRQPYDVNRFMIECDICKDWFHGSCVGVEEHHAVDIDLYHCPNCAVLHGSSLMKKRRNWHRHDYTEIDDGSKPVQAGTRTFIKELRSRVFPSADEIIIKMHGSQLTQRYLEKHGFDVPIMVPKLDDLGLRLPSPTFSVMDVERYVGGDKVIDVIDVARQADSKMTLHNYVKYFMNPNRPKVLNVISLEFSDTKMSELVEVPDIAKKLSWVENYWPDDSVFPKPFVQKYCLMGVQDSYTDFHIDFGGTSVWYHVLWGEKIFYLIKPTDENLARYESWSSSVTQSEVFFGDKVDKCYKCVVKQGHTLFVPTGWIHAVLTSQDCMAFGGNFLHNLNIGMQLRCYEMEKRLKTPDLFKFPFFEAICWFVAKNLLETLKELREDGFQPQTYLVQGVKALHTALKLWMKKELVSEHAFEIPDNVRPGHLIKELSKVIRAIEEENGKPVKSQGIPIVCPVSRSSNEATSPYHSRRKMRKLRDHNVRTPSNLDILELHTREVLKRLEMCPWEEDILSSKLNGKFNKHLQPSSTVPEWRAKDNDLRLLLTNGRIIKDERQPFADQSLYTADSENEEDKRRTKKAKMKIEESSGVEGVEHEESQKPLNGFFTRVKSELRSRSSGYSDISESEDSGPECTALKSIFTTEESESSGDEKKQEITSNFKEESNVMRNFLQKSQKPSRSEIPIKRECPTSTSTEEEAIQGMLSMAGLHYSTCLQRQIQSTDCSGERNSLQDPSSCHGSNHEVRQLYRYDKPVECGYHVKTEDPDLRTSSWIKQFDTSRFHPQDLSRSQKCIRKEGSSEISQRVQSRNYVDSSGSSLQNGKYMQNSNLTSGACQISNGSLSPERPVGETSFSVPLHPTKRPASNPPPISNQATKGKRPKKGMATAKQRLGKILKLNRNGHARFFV
Briefly: Inhibition of KDM7A (PHD-JmjC) (unknown origin) demethylation activity at 100 uM preincubated for 10 mins followed by H3(1-15)K9me2 peptide substrate addition by MALDI-TOF-MS analysis.

The target of test [2] is Histone lysine demethylase PHF8 (Homo sapiens) (UniProt Q9UPP1). Briefly: Displacement of C-terminally biotinylated-H3K4me3 (1 to 21 residues) peptide from KDM7B (PHD-JmjC) (unknown origin) at 100 uM preincubated for 15 mins followed by peptide addition measured after 1 hr by luminescence-based AlphaScreen assay. (In general: Bead proximity is the source of the signal in Alpha formats.)
Chain of Histone lysine demethylase PHF8 (Homo sapiens) (Q9UPP1 whole entry, the tested form may be a part): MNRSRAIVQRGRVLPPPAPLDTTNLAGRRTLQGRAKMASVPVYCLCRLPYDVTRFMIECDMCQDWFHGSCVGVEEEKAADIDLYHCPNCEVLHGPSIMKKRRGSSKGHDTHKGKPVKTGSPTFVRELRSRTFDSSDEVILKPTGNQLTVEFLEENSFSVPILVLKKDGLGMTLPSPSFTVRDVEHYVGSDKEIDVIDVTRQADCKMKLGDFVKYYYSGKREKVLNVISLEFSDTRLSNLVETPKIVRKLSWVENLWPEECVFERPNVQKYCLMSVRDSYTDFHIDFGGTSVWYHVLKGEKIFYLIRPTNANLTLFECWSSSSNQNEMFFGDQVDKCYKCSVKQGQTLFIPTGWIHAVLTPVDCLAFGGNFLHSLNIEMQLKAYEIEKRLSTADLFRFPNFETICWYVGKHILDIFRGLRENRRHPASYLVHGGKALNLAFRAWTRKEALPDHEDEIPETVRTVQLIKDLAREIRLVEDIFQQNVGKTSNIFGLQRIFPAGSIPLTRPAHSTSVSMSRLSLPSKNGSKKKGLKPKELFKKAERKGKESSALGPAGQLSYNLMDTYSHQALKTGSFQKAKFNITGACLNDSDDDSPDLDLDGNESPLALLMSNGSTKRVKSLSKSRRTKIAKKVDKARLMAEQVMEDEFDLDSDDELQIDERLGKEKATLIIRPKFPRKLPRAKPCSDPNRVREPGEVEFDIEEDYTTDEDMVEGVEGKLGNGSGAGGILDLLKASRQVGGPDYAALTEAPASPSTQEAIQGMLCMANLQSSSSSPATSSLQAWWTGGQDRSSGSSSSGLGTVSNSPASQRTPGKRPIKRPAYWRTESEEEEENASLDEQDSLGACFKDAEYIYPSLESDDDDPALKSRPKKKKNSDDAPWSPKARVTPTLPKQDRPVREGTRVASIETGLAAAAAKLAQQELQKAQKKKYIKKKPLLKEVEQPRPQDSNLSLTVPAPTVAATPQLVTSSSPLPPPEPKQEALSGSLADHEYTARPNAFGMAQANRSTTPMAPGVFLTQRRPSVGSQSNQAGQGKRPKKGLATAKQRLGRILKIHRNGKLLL

Test [3] deals with Lysine-specific demethylase 5A (Homo sapiens) (UniProt P29375). Nature of the test: Mixed type inhibition of KDM5A (L88 to G353 residues) ARID/PHD1/2/3 deletion mutant (unknown origin) demethylation activity using H3(1-21)K4me3 peptide as substrate measured every 30 seconds over 25 mins by formaldehyde dehydrogenase coupled activity assay based Lineweaver-Burk plot analysis. In outline:
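FDH enzyme-coupled fluorescence assay of KDM5A_c2 demethylation, with formaldehyde production as the read-out. Kinetic analysis is made against the H3K4me3 substrate, and α and Ki are derived to assign the inhibition mode.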

Test [4] shares this target. Nature of the test: Substrate activity at KDM5A (L88 to G353 residues) ARID/PHD1/2/3 deletion mutant (unknown origin) demethylation activity assessed as formaldehyde production measured every 30 seconds over 25 mins in absence of H3K4me3.
Test [5] has as its target T1, Lysine-specific demethylase 7A (Homo sapiens). Briefly: Displacement of C-terminally biotinylated-H3K4me3 (1 to 21 residues) peptide from KDM7A (PHD-JmjC) (unknown origin) at 100 uM preincubated for 15 mins followed by peptide addition measured after 1 hr by luminescence-based AlphaScreen assay.

Chain of Lysine-specific demethylase 5A (Homo sapiens) (P29375 whole entry, the tested form may be a part): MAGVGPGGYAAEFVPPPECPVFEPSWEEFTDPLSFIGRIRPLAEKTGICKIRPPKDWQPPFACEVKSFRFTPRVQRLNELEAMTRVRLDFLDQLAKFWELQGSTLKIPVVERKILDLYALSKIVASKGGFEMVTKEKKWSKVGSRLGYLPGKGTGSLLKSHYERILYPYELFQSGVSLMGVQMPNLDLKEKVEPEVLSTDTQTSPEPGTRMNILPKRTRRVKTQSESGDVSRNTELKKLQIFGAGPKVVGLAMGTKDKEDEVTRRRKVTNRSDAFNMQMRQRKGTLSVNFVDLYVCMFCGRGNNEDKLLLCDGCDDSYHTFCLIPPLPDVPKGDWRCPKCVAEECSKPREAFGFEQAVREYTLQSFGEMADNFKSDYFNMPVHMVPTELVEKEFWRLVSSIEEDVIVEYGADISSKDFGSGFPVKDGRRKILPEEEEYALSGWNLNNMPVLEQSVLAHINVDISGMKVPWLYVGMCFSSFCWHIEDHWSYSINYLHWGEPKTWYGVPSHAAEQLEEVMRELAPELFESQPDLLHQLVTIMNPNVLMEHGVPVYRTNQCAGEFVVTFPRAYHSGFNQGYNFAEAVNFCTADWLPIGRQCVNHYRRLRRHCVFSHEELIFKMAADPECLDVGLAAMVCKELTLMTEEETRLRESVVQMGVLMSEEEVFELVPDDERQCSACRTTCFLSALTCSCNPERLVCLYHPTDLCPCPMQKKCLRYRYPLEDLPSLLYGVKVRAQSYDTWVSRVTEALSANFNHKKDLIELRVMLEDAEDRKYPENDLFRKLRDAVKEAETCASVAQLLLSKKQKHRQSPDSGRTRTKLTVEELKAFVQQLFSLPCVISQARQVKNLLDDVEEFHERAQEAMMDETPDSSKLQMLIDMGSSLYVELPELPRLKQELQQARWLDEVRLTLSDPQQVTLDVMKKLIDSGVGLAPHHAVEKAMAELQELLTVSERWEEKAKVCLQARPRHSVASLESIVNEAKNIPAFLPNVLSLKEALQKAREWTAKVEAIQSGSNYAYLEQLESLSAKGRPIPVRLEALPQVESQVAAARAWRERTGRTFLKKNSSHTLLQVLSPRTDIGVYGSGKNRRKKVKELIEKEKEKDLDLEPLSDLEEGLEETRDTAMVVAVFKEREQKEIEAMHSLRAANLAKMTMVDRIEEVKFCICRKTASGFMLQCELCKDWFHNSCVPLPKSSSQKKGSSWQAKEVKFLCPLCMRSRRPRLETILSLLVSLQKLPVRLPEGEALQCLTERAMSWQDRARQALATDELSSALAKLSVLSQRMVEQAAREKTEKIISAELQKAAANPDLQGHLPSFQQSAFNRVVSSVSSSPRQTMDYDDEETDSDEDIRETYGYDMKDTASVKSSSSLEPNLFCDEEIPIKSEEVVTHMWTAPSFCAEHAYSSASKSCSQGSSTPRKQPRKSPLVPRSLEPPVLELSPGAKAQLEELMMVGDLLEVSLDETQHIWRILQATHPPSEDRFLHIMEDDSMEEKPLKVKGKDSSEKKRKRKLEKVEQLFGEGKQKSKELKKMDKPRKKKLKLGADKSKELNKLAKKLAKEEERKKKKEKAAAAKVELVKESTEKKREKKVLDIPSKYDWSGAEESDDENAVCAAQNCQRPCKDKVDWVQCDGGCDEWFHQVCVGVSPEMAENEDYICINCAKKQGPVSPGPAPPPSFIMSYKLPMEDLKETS

In turn, `CCCCc1oc2ccccc2c1C(=O)c1ccc(OCCCN(C)C)cc1` came in with an inhibition in test [1] of 100%. Moreover, the inhibition result in test [2] is “inactive”.
In test [1], `CCCCc1oc2ccccc2c1C(=O)c1ccc(OCCC[N+](C)(C)C)cc1` returned an inhibition of 100%. For the same compound, the inhibition result in test [3] was “Active”. The outcome in test [4] was inactive.
`CCCCc1oc2ccccc2c1C(=O)c1cc(I)c(OCCC[N+](C)(C)C)c(I)c1` displayed an inhibition in test [1] of 100%. Further, the inhibition entry in test [2] is “inactive”.
Turning to `CCCCc1oc2ccccc2c1C(=O)c1cc(I)c(OCC[N+](C)(C)C)c(I)c1`, the inhibition result in test [5] and in test [2] was “inactive” in each case. Also, the inhibition in test [1] came to 17%.
Take `Cc1oc2ccccc2c1C(=O)c1ccc(OCCC[N+](C)(C)C)cc1`: the inhibition in test [1] was 100%.
